From ChEMBL document CHEMBL1134670, “Synthesis and cytotoxicity on sensitive and doxorubicin-resistant cell lines of new pyrrolo[2,1-c][1,4]benzodiazepines related to anthramycin” (J Med Chem, 2001)

Columns and labels:
[1] = organism: Homo sapiens; assay: In vitro cytotoxicity expressed as conc. that inhibits 50% of KB (human) cell proliferation; format: functional
Summary of the method: (§1)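 KB and VERO monolayers in medium 199 with 10% newborn calf serum, 12 × 10^4 cells seeded per well. Serial dilutions from a DMSO or water stock were added at seeding, with final DMSO below 1%. Cultures were held 48 h at 37 °C in 5% CO2. Viability was then measured after 18 h in neutral red medium, SDS lysis and dye absorbance at 540 nm.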

[2] = test system: K562; assay: In vitro cytotoxicity expressed as concentration that inhibits 50% of K562R (resistant clone) cell proliferation; format: functional, cell-based; conditions: Homo sapiens
[3] = test system: HCT-116; assay: In vitro cytotoxicity expressed as concentration that inhibits 50% of HCT(human colon carcinoma)116 cell proliferation; format: functional, cell-based
[4] = test system: T-24; assay: In vitro cytotoxicity expressed as concentration that inhibits 50% of T24 (bladder) sensitive variant cell proliferation; format: functional, cell-based; conditions: Homo sapiens
Summary of the method: (§2)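 Cells were kept at 37 °C in sealed dishes of MEM with 10% heat-inactivated FCS plus glutamine, penicillin, streptomycin and gentamycin. […] Cells were plated at 10 000 cells/mL for 24 h, then given nine concentrations from 10^-5 to 10^-9 M. Growth was read by MTT colorimetric assay.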

[5] = test system: Vero; assay: In vitro cytotoxicity expressed as conc. that inhibits 50% of VERO(monkey kidney) cell proliferation; format: functional, cell-based; conditions: Chlorocebus sabaeus; summary of the method: as §1
[6] = test system: HCT-15; assay: In vitro cytotoxicity expressed as concentration that inhibits 50% of HCT 15 (colon) resistant variant cell proliferation; format: functional, cell-based; conditions: Homo sapiens; summary of the method: as §2
[7] = test system: T-24; assay: In vitro cytotoxicity expressed as concentration that inhibits 50% of T24 (bladder) resistant variant cell proliferation; format: functional, cell-based; conditions: Homo sapiens; summary of the method: as §2
[8] = test system: LoVo; assay: In vitro cytotoxicity expressed as concentration that inhibits 50% of LoVo (colon) resistant cell proliferation; format: functional, cell-based; conditions: Homo sapiens; summary of the method: as §2
[9] = In vitro cytotoxicity expressed as concentration that inhibits 50% of U373 (glioblastoma) resistant variant cell proliferation; format: functional, cell-based, U-373MG ATCC; conditions: Homo sapiens, U373 MG; summary of the method: as §2
[10] = test system: U373 MG; assay: In vitro cytotoxicity expressed as concentration that inhibits 50% of U373 (glioblastoma) sensitive variant cell proliferation; format: functional, cell-based, U-373MG ATCC; conditions: Homo sapiens; summary of the method: as §2
[11] = test system: U-87 MG; assay: In vitro cytotoxicity expressed as concentration that inhibits 50% of U87 (glioblastoma) resistant variant cell proliferation; format: functional, cell-based, U-87MG ATCC; conditions: Homo sapiens; summary of the method: as §2
[12] = test system: HCT-15; assay: In vitro cytotoxicity expressed as concentration that inhibits 50% of HCT 15 (colon) sensitive variant cell proliferation; format: functional, cell-based; conditions: Homo sapiens; summary of the method: as §2
[13] = test system: K562; assay: In vitro cytotoxicity expressed as concentration that inhibits 50% of K562S (sensitive clone)cell proliferation; format: functional, cell-based; conditions: Homo sapiens
[14] = (§3) In vitro cytotoxicity expressed as concentration that inhibits 50% of J82 (bladder) resistant variant cell proliferation; format: functional; conditions: Homo sapiens; summary of the method: as §2
[15] = as §3; format: functional; conditions: Homo sapiens; summary of the method: as §2; remark: listed apart in the source
[16] = test system: LoVo; assay: In vitro cytotoxicity expressed as concentration that inhibits 50% of LoVo (colon) sensitive variant cell proliferation; format: functional, cell-based; conditions: Homo sapiens; summary of the method: as §2
[17] = test system: U-87 MG; assay: In vitro cytotoxicity expressed as concentration that inhibits 50% of U87 (glioblastoma) sensitive variant cell proliferation; format: functional, cell-based, U-87MG ATCC; conditions: Homo sapiens; summary of the method: as §2
[18] = test system: K562; assay: In vitro cytotoxicity expressed as concentration that inhibit 50% of K562R (resistant clone) cell proliferation; format: functional, cell-based; conditions: Homo sapiens
[19] = In vitro cytotoxicity expressed as concentration that inhibits 50% of J82 (bladder) sensitive variant cell proliferation; format: functional; conditions: Homo sapiens; summary of the method: as §2

Compound	IC50 [1] [µM]	IC50 [2] [µM]	IC50 [3] [µM]	IC50 [4] [µM]	IC50 [5] [µM]	IC50 [6] [µM]	IC50 [7] [µM]	IC50 [8] [µM]	IC50 [9] [µM]	IC50 [10] [µM]	IC50 [11] [µM]	IC50 [12] [µM]	IC50 [13] [µM]	IC50 [14] [µM]	IC50 [15] [µM]	IC50 [16] [µM]	IC50 [17] [µM]	IC50 [18] [µM]	IC50 [19] [µM]
CO[C@H]1Nc2cc3c(cc2C(=O)N2C=C(/C=C/C(=O)N(C)C)C[C@@H]12)OCO3	0.005	0.03	0.02	0.01	0.02	0.007	0.01	0.009	0.037	0.03	0.038	0.008	0.05	0.01	0.01	0.009	0.04	–	–
CO[C@H]1Nc2ccccc2C(=O)N2C=C(/C=C/C(=O)N(C)C)C[C@@H]12	0.086	–	0.05	–	0.075	–	–	–	–	–	–	–	0.085	–	–	–	–	0.12	–
COc1cccc2c1C(=O)c1c(O)c3c(c(O)c1C2=O)C[C@@](O)(C(=O)CO)C[C@@H]3O[C@H]1C[C@H](N)[C@H](O)[C@H](C)O1 [DOXORUBICIN]	0.1	7	–	0.02	5	0.08	> 10	0.08	0.13	0.01	0.14	0.05	0.05	> 10	–	0.008	0.06	–	0.03
CO[C@@]12[C@H](COC(N)=O)C3=C(C(=O)C(C)=C(N)C3=O)N1C[C@@H]1N[C@@H]12 [MITOMYCIN]	0.5	–	–	–	–	–	–	–	–	–	–	–	–	–	–	–	–	–	–
CN(C)C(=O)/C=C/C1=CN2C(=O)c3cc4c(cc3NC(S(=O)(=O)O)[C@@H]2C1)OCO4 (some centres not stated) [SODIUM BISULFITE ADDUCT]	0.05	–	0.025	–	0.05	–	–	–	–	–	–	–	–	–	–	–	–	–	–
